One experiment relates to HT-29. Nature of the experiment: In vitro inhibition of growth of the human gastrointestinal adenocarcinoma cells HT-29. In kind it is functional, cell-based. In short, it runs like this:
(§1)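 Monodispersed growing cells (0.7-1 × 10^5 in 1 mL medium) were added to wells already holding 0–50 μL of drug solution. Drug was dissolved fresh in 0.1 M NaOH and diluted with pH 7.0 phosphate buffer. Cells were incubated 72–96 h at 37 °C in humidified 8% CO₂, trypsinized and counted on a Coulter counter. IC50 was the concentration giving 50% growth inhibition versus untreated controls.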

A short description of experiment [1]: In vitro inhibition of growth of the human gastrointestinal adenocarcinoma cells HaTu80. In kind it is functional. The method in brief:
as §1

For another experiment, the system named is SW480. Nature of the experiment: In vitro inhibition of growth of the human gastrointestinal adenocarcinoma cells SW480. In kind it is functional, cell-based. In short, it runs like this:
as §1

The next experiment has as its system WiDr. Nature of the experiment: In vitro inhibition of growth of the human gastrointestinal adenocarcinoma cells WIDR. The class given is functional, cell-based. The method in brief: as §1

As usually defined, the IC50 is the midpoint of a concentration-inhibition curve. Read a high IC50 as a need for much substance.

Some results are limits rather than exact numbers.

In the case of `Nc1nc(N)c2cc(NCc3ccc(C(=O)NC(CCC(=O)O)C(=O)O)cc3)ccc2n1` (centres undefined), the IC50 in the experiment on HT-29 is 0.2 µM; in experiment [1] (Homo sapiens), 0.15 µM; in the experiment with SW480, 0.2 µM; in the experiment with WiDr, 0.2 µM.

Take `CN(Cc1ccc(C(=O)NC(CCC(=O)O)C(=O)O)cc1)c1ccc2nc(N)nc(O)c2c1` (centres undefined): the IC50 came out at 3.2 µM in the experiment on HT-29, 4.8 µM in experiment [1] (Homo sapiens), 5 µM with SW480 and 6.3 µM in the experiment with WiDr.

Regarding `Nc1nc(O)c2cc(N(C=O)Cc3ccc(C(=O)NC(CCC(=O)O)C(=O)O)cc3)ccc2n1` (centres undefined), the half-maximal inhibitory concentration (IC50) is 100 µM in the experiment with HT-29, 95 µM in experiment [1] (Homo sapiens), 150 µM with SW480 and 195 µM in the experiment on WiDr.

As to `Cc1c(N(C)Cc2ccc(C(=O)NC(CCC(=O)O)C(=O)O)cc2)ccc2nc(N)nc(O)c12` (centres undefined), the IC50 in the experiment with HT-29 was 2.7 µM; in experiment [1] (Homo sapiens) it was 3.6 µM; in the experiment on SW480, 4.8 µM; with WiDr, 4.8 µM.

Take `Cc1c(NCc2ccc(C(=O)NC(CCC(=O)O)C(=O)O)cc2)ccc2nc(N)nc(O)c12` (centres undefined): the half-inhibitory concentration (IC50) in the experiment on HT-29 came to 1.1 µM; in experiment [1] (Homo sapiens), 4 µM; in the experiment on SW480 it was 10 µM; with WiDr, 4 µM.

In the case of `Nc1nc(=O)c2cc(NCc3ccc(C(=O)N[C@H](CCC(=O)O)C(=O)O)cc3)ccc2[nH]1`, the IC50 (with HT-29; in experiment [1] (Homo sapiens); in the experiment with SW480; in the experiment with WiDr) was over 300 µM in each case.

`Nc1nc(=O)c2cc(NCc3ccc(C(=O)NC(CCC(=O)O)C(=O)O)cc3)ccc2[nH]1` (stereo in doubt; form 1): the half-inhibitory concentration (IC50) in experiment [1] amounted to 4.5 µM.

`CN(Cc1cnc2nc(N)nc(N)c2n1)c1ccc(C(=O)N[C@@H](CCC(=O)O)C(=O)O)cc1` [METHOTREXATE]: the half-maximal inhibitory concentration (IC50) in the experiment with HT-29 is 0.018 µM; in experiment [1] (Homo sapiens), 0.009 µM; in the experiment on SW480, 0.015 µM; in the experiment on WiDr, 0.025 µM.

Values taken from ChEMBL document CHEMBL1122572, “Improved synthesis and antitumor evaluation of 5,8-dideazaisofolic acid and closely related analogues” (J Med Chem, 1984).
